Measured values as given in ChEMBL document CHEMBL4014317, “Urinary Tract Infection: Which Conformation of the Bacterial Lectin FimH Is Therapeutically Relevant?” (J Med Chem, 2017).
Converted amounts (≈) assume the structure as drawn.

Columns and labels:
[1] = (§1) Competitive binding affinity to full length 6His-tagged recombinant Escherichia coli FimH CRD expressed in Escherichia coli HM125 after 1 hr in presence of fluorescence labelled N-(2-(3-(3',6'-dihydroxy-3-oxo-3H-spiro[isobenzofuran-1,9'-xanthene]-5-yl)thioureido)ethyl)-4-methylbenzamide by fluorescence polarization assay
How it was run: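 Full-length FimH was stabilized by FimG donor-strand peptide complementation. Serially diluted competitor was titrated into 300 nM FimHFL plus 10 nM fluorescent ligand in 20 mM HEPES pH 7.4, 150 mM NaCl, 50 μg/mL BSA. Mixtures were incubated ≥1 h at rt, and FP was read at excitation 485 nm and emission 528 nm. KD came from an equilibrium competition fit, n = 1.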

[2] = 1-octanol/water partition coefficient, log D of the compound at 1 uM at pH 7.4 after 2 hrs by LC-MS analysis; format: physicochemical
[3] = as §1, with “to” for “to full length”, “lectin domain” for “CRD”, “24 hrs” for “1 hr”
How it was run: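 FimH lectin domain (His6-tagged via thrombin site) was expressed in E. coli HM125 and affinity-purified. Serially diluted competitor was added to 50 nM protein plus 50 nM fluorescent ligand in 20 mM HEPES pH 7.4, 150 mM NaCl, 50 μg/mL BSA. Mixtures were incubated ≥24 h at equilibrium, and FP was read at 485/528 nm. KD came from an equilibrium competition fit, n = 3, SD.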

[4] = Kinetic solubility of compound in pH 7.4 buffer after 15 hrs; format: physicochemical; conditions: read-out: Kinetic_solubility
How it was run: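 DMSO stock (100 mM) was diluted into aqueous universal buffer pH 7.4 to 1 mM final (1% DMSO), in triplicate. After 15 h, solutions were filtered and mixed 1:1 with 1-propanol. Dissolved amount was quantified by UV (190–500 nm) against reference spectra at 0.167 mM in buffer/propanol.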

[5] = Binding affinity to full length 6His-tagged recombinant Escherichia coli FimH CRD expressed in Escherichia coli HM125 by isothermal titration calorimetry
How it was run: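 FimHFL was coexpressed with FimC in E. coli HM125, and FimC was displaced by a FimG donor-strand peptide to give a stable construct. Buffer was 20 mM HEPES pH 7.4, 150 mM NaCl, with protein extensively dialyzed against it. Ligand (200–600 μM) was titrated into 20.3–62.1 μM protein in 1.5–2 μL injections at rt, single run. Isotherms were integrated automatically.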

Escherichia coli = assay: Selectivity ratio of Kd for full length 6His-tagged recombinant Escherichia coli FimH CRD expressed in Escherichia coli HM125 to Kd for 6His-tagged recombinant Escherichia coli FimH lectin domain expressed in Escherichia coli HM125
How it was run: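 Competitive FP, with Kd for each construct and the ratio taken as FimHFL/FimHLD. FimHFL was stabilised by donor-strand (DsG) complementation, run at 300 nM with 10 nM tracer for ≥1 h. FimHLD and tracer were equimolar at 50 nM, ≥24 h. Buffer: 20 mM HEPES pH 7.4, 150 mM NaCl, 50 μg/mL BSA; rt. Ex 485/em 528 nm, equilibrium competition fit; FL n=1, LD n=3.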

Structure (SMILES)	logD at 2 h, 1 µM [2]	solubility kinetic at 15 h [4] [µg/mL]	Selectivity ratio (Escherichia coli)	Kd [1] [nM]	Kd [3] [nM]	Kd [5] [nM]
N#Cc1ccc(-c2ccc(O[C@H]3O[C@H](CO)[C@@H](O)[C@H](O)[C@@H]3O)c(Cl)c2)cc1	–	–	–	83.8	–	130
Cc1ccccc1-c1ccc(O[C@H]2O[C@H](CO)[C@@H](O)[C@H](O)[C@@H]2O)c(Cl)c1	2.9	135 (≈ 354 µM)	–	436	2.5	–
N#Cc1cccc(-c2ccc(O[C@H]3O[C@H](CO)[C@@H](O)[C@H](O)[C@@H]3O)c(Cl)c2)c1	2.1	227 (≈ 579 µM)	–	85.9	0.3	–
OC[C@H]1O[C@H](Oc2ccc(-c3ccc(Cl)c(C(F)(F)F)c3)cc2Cl)[C@@H](O)[C@@H](O)[C@@H]1O	–	1 (≈ 2.13 µM)	–	377	5.7	–
COc1ccccc1-c1ccc(O[C@H]2O[C@H](CO)[C@@H](O)[C@H](O)[C@@H]2O)c(Cl)c1	2.4	> 280	–	391	2.3	–
Cc1ccc(C(=O)NCCNC(=S)Nc2ccc3c(c2)C(=O)OC32c3ccc(O)cc3Oc3cc(O)ccc32)cc1	–	–	–	137	–	–
OC[C@H]1O[C@H](Oc2ccc(-c3ccc(Cl)cc3Cl)cc2Cl)[C@@H](O)[C@@H](O)[C@@H]1O	–	8 (≈ 18.4 µM)	–	465	2.8	–
OC[C@H]1O[C@H](Oc2ccc(-c3ccccc3Cl)cc2Cl)[C@@H](O)[C@@H](O)[C@@H]1O	3.1	28 (≈ 69.8 µM)	–	434	2.6	–
CCCCCCCO[C@H]1O[C@H](CO)[C@@H](O)[C@H](O)[C@@H]1O	1.7	> 3000	100	3600	–	3200
O=[N+]([O-])c1cccc(-c2ccc(O[C@H]3O[C@H](CO)[C@@H](O)[C@H](O)[C@@H]3O)c(Cl)c2)c1	2.4	23 (≈ 55.9 µM)	–	39.1	0.1	–
OC[C@H]1O[C@H](Oc2ccc(-c3cccc(C(F)(F)F)c3)cc2Cl)[C@@H](O)[C@@H](O)[C@@H]1O	3.3	36 (≈ 82.8 µM)	–	575	3.3	–

Second part, led by results:

logD at 2 h, 1 µM [2]	solubility kinetic at 15 h [4] [µg/mL]	Selectivity ratio (Escherichia coli)	Structure (SMILES)	Kd [1] [nM]	Kd [3] [nM]	Kd [5] [nM]
3.4	22 (≈ 50.6 µM)	–	OC[C@H]1O[C@H](Oc2ccc(-c3ccc(C(F)(F)F)cc3)cc2Cl)[C@@H](O)[C@@H](O)[C@@H]1O	415	3.9	–
3	7.1 (≈ 18.6 µM)	–	Cc1cccc(-c2ccc(O[C@H]3O[C@H](CO)[C@@H](O)[C@H](O)[C@@H]3O)c(Cl)c2)c1	380	1.7	–
3.3	7.4 (≈ 19.4 µM)	–	Cc1ccc(-c2ccc(O[C@H]3O[C@H](CO)[C@@H](O)[C@H](O)[C@@H]3O)c(Cl)c2)cc1	297	2.7	–
3.3	3.5 (≈ 8.72 µM)	–	OC[C@H]1O[C@H](Oc2ccc(-c3ccc(Cl)cc3)cc2Cl)[C@@H](O)[C@@H](O)[C@@H]1O	251	3.9	–
2.1	16 (≈ 39.1 µM)	–	CC(=O)c1ccc(-c2ccc(O[C@H]3O[C@H](CO)[C@@H](O)[C@H](O)[C@@H]3O)c(Cl)c2)cc1	98.6	0.3	–
2.7	3.8 (≈ 9.58 µM)	–	COc1ccc(-c2ccc(O[C@H]3O[C@H](CO)[C@@H](O)[C@H](O)[C@@H]3O)c(Cl)c2)cc1	344	2	–
3.2	5.7 (≈ 14.2 µM)	–	OC[C@H]1O[C@H](Oc2ccc(-c3cccc(Cl)c3)cc2Cl)[C@@H](O)[C@@H](O)[C@@H]1O	353	2.3	–
–	2.3 (≈ 5.28 µM)	–	OC[C@H]1O[C@H](Oc2ccc(-c3ccc(Cl)c(Cl)c3)cc2Cl)[C@@H](O)[C@@H](O)[C@@H]1O	692	4.3	–
2.3	117 (≈ 284 µM)	–	O=[N+]([O-])c1ccc(-c2ccc(O[C@H]3O[C@H](CO)[C@@H](O)[C@H](O)[C@@H]3O)c(Cl)c2)cc1	140	0.5	–
2.6	5.5 (≈ 15 µM)	–	OC[C@H]1O[C@H](Oc2ccc(-c3ccccc3)cc2Cl)[C@@H](O)[C@@H](O)[C@@H]1O	458	2.8	–
